# Rad51 HR inh = blocks human Rad51 in homologous recombination; Q06609; hRad51 DNA strand exchange, fluorescence dequenching; inhibition, % at 10 µM; actives 0.085% (n = 200,000);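 active = inhibition above 40% at the single screening dose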
#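 material = hRad51 filaments on single-stranded DNA | reagent = Donor/quencher-labelled 47-bp dsDNA substrate | compound = 10 µM final, single point | schedule = strand-exchange reaction 15 min at room temperature | measured by = fluorescein emission 520 nm, excitation 485 nm | read-out basis = % inhibition versus plate control and blank means | benchmarks = plate controls and plate blanks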
# CHOP inh = blocks CHOP induction under ER stress | CHO-K1 CHOP-promoter luciferase, tunicamycin-induced, 15-18 h | inhibition, % at 10 µM | actives 3.8% (n = 220,000) | AID 2732;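 active = compounds that reduced the stress-induced luciferase reporter signal by more than about 70% of percent inhibition, limit read from the data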
# Lmaj promast = reduces viability of Leishmania major promastigotes | resazurin fluorescence viability | inhibition, % at 10 µM | actives 9% (n = 200,000);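 note: promastigotes grown with compound for 44 hours at 28 °C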
# Wee1 stabilizer = inhibitors of human Wee1 degradation; P30291; HeLa Luc-Wee1K328M stability, luciferase luminescence; 100% = proteasome inhibitor MG132 effect; reporter increase, % at 5 µM; actives 1.2% (n = 220,000);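 active = activation above the mean of all tested compounds plus 3 SD, set per screening run, cut at about 8.8% in these data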;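 note: cells exposed to compound for 20 h before luminescence read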
# PKD1 kinase inh = inhibitors of human PKD1 kinase; Q15139; PKD1 kinase fluorescence polarization assay; inhibition, % (no concentration beside the values); actives 0.056% (n = 200,000)
# Target sequence (Q15139 whole entry, looked up): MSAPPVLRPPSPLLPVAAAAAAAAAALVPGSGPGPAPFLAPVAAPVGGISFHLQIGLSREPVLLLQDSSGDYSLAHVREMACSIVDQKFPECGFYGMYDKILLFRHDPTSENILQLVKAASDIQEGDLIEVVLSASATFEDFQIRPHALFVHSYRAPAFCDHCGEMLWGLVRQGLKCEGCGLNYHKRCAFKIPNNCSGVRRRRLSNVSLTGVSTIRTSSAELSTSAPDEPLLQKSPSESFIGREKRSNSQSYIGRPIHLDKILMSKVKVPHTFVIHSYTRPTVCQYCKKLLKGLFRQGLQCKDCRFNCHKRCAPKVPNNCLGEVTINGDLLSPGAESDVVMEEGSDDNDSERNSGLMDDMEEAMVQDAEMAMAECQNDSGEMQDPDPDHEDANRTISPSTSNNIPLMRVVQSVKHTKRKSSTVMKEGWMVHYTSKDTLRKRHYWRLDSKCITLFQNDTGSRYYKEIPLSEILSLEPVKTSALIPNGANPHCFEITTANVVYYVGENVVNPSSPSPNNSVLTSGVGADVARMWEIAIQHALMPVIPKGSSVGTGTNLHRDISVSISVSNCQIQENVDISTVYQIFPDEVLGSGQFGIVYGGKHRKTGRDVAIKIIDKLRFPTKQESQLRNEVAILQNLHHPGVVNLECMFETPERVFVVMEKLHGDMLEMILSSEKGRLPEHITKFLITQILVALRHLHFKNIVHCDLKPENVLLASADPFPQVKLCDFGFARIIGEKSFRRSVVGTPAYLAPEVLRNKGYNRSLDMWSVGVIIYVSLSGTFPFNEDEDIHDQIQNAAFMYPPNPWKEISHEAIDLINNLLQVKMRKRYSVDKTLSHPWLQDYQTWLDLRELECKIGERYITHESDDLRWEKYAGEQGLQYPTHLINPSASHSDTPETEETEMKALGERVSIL
# Arbovirus inh = antivirals against arbovirus infection; actives 0.37% (n = 200,000); AID 1251; arbovirus infection cell-based antiviral screen; inhibition, % at 10 µM; in the data active = inhibition above about 30%
# CHOP inh conf = confirmation of CHOP induction inhibitors | shares compounds with CHOP inh | CHO-CHOP promoter luciferase reporter, tunicamycin-induced, luminescence | inhibition, % at 10 µM | actives 45% (n = 2,100);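 active = mean of three repeat readings of reporter signal inhibition above a set limit, cut at about 70% in these data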
# Numbers stand for hits; i = inactive; nt = not tested or not shown. Shown are actives, neighbours in structure and some others; about 12% of the full set was active somewhere. Cut-off read from the data, not from the text of the source, unless noted: active = inhibition above about 50%; inactive = the rest.
SMILES,Rad51 HR inh,CHOP inh,Lmaj promast,Wee1 stabilizer,PKD1 kinase inh,Arbovirus inh,CHOP inh conf
O=C(Nc1ccc(F)cc1)OCCOc1ccc(Br)cc1,i,i,nt,i,nt,nt,nt
COC(=O)c1cccc(NC(=O)NC23CC4CC(CC(C4)C2)C3)c1,i,101,i,i,i,i,i
COCCCNCC(O)COc1ccccc1F (stereo unspecified),i,i,i,i,i,i,nt
S=c1[nH]nc(-c2cccc(Cl)c2)n1CCN1CCCCC1,nt,i,i,i,i,i,nt
Oc1ccc(-c2nnc(SCC3CCCCC3)o2)cc1,i,107,i,i,i,i,i
CC1CCN(c2nnc(N3CCC(C)CC3)c3ccccc23)CC1,nt,i,i,i,i,i,nt
CC(C)CCn1c(=O)c(C(=O)N/N=C/c2cccc(F)c2)c(O)c2ccccc21,i,105.6,i,i,i,i,90.1
CCCCNC(=O)CCC(=O)NNc1nc2ccccc2c2nc(-c3ccccc3)nn12,i,i,i,i,i,i,nt
CCCCC1=CC2=C(c3ccco3)C(=O)C(C)(OC(=O)c3ccc(OC)cc3)C(=O)C2=CN1Cc1ccco1 (stereo unspecified),i,101.7,nt,nt,nt,nt,i
CCCCCCNC(=O)CC(c1ccccc1)c1cc(Br)ccc1O (stereo unspecified),i,100.8,i,i,i,i,111.8
O=C(NNc1nc2ccccc2s1)Nc1ccc(Cl)c(Cl)c1,i,106,nt,i,nt,nt,i
Nc1c(N(C(=O)Nc2ccc(Cl)c(Cl)c2)C2CCCC2)c(=O)[nH]c(=O)n1Cc1ccccc1,nt,103,i,i,i,i,115
COc1cc(C)c(Cl)cc1S(=O)(=O)NCCN1CCOCC1,i,i,i,i,i,i,nt
O=C(NCCNC(=O)c1cc(OCC(F)(F)F)ccc1OCC(F)(F)F)Nc1cccc(C(F)(F)F)c1,i,104.1,i,i,i,i,101.2
COC(=O)NCC(c1cccnc1)N1CCOCC1 (stereo unspecified),i,i,i,i,i,i,nt
Cc1ccc2nc(C)cc(C(=O)OCC(=O)Nc3cccnc3Cl)c2c1,i,i,i,i,i,i,nt
N#CCc1ccc(NC(=O)Nc2cccc(Cl)c2)cc1,i,i,i,i,i,i,nt
CCCOc1ccc(/C=N/NC(=S)Nc2ccccc2[N+](=O)[O-])c(O)c1,i,100.6,98.4,i,i,i,i
CCOc1ccc2nc(NC(=O)CSc3nnnn3C3CCCCC3)sc2c1,i,107,i,i,i,i,110
C=C1C(=O)O[C@@H]2[C@H]1[C@@H](OC(=O)/C(C)=C/C)C/C(C)=C\C(=O)/C=C(\C)[C@@H]2O,i,107.4,nt,nt,nt,nt,i
CNC(=O)NC(=O)C(C)OC(=O)c1oc2ccccc2c1CSc1ccc(Cl)cc1 (stereo unspecified),i,97.5,i,i,i,i,98.7
O=C1CC(C(=O)O)c2ccccc2N1 (stereo unspecified),i,i,i,i,i,i,nt
O=C(CSc1nnc(-c2ccncc2)n1Cc1ccco1)Nc1ccccc1Cl,i,i,i,i,i,i,nt
O=C1C(C2=NC(c3ccccn3)C3C(=O)N(c4ccc(OC(F)(F)F)cc4)C(=O)C23)=C(O)c2ccccc21 (stereo unspecified),i,104.8,nt,i,nt,nt,117.4
CC[n+]1c(/C=C(\C)OC)sc2ccccc21,i,i,i,i,i,i,nt
SMILES,Rad51 HR inh,CHOP inh,Lmaj promast,Wee1 stabilizer,PKD1 kinase inh,Arbovirus inh,CHOP inh conf
C=CCNc1nc(NCc2ccccc2)c(C#N)c2c1CN(C)CC2,i,i,i,i,i,i,nt
O=C(c1ccc(Cl)c(S(=O)(=O)N2CCCCCC2)c1)N1CCN(c2ccccc2O)CC1,i,i,i,i,i,i,nt
C=C(C)COc1ccc(-c2[nH]ncc2-c2ccccc2)c(O)c1,i,101.7,i,i,i,i,i
COc1ccc2[nH]c(=O)c(CN(C(=O)c3cccnc3)c3ccc(C)cc3C)cc2c1,i,i,nt,i,nt,nt,nt
COc1ccc(C(=O)CSc2[nH]c(=O)cc(C(F)(F)F)c2C#N)cc1,i,i,nt,i,nt,nt,nt
Cc1ccc(-c2nn(-c3ccccc3)cc2/C=N/NC(=O)c2ccc(Br)o2)cc1,i,104,i,i,i,i,121
O=C(NC(=S)Nn1cnnc1)c1cccc(Br)c1,i,i,i,i,i,i,nt
